From ChEMBL document CHEMBL1154334, “Effect of the structure of adenosine mimic of bisubstrate-analog inhibitors on their activity towards basophilic protein kinases” (Bioorg Med Chem Lett, 2009)
One block for each molecule: values may come before it. Where a SMILES comes first, the peptide text is derived from it. [ ]: non-standard residue; d: D form. The star is where a group is joined. X1 = Nc1nccc(-c2ccc(C(=O)*)s2)n1; Ahx = NCCCCCC(=O)O

Legend:
[1] = target: T1, Rho-associated protein kinase 2 (Homo sapiens, UniProt O75116); experiment: Displacement of ARC583 from ROCK2
Target sequence in this assay (O75116 whole entry): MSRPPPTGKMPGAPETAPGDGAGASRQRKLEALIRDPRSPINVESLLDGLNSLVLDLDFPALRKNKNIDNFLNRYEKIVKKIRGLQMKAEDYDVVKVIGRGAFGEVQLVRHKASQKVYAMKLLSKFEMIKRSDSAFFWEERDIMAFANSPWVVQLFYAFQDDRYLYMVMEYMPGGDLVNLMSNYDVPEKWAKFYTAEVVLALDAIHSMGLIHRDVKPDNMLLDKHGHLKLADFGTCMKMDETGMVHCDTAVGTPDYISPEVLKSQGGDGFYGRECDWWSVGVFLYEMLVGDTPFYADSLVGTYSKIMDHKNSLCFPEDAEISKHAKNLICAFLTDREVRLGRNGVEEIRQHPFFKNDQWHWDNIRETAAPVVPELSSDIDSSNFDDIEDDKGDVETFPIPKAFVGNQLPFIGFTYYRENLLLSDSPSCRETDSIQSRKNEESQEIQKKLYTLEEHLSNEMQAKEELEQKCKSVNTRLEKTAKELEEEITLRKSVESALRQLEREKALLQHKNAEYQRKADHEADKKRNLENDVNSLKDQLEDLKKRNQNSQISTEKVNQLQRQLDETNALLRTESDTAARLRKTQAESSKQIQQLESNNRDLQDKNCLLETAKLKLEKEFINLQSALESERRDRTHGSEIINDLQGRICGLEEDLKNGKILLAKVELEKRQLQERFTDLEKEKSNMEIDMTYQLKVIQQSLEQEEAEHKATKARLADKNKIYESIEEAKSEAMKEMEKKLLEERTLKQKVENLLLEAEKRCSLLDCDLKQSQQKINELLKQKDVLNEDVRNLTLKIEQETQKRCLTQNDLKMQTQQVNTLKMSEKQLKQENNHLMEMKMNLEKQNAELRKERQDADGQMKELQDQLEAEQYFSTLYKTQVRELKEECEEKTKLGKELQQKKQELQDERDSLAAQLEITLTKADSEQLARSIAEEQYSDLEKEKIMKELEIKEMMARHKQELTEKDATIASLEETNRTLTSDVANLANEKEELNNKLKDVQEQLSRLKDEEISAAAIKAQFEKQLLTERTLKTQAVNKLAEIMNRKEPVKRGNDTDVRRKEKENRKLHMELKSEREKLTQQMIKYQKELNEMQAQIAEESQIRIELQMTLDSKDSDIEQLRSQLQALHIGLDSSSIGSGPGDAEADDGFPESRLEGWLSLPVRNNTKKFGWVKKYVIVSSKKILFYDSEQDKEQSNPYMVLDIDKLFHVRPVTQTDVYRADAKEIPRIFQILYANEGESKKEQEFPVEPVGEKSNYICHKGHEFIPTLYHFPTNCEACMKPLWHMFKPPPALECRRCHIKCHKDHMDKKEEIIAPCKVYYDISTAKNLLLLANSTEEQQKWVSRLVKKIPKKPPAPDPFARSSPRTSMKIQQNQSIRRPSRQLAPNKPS

[2] = target: T2, cAMP-dependent protein kinase catalytic subunit alpha (Homo sapiens, UniProt P17612); experiment: Inhibition of PKACalpha in presence of 100 uM ATP; conditions: read-out: IC50
How it was run: (§1)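 Kinetic phosphorylation assays with PKA catalytic subunit (PKAc) or PKB catalytic subunit (PKBc) at fixed ATP. ATP Km values taken as 20 for PKAc and 100 for PKBc.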

[3] = target: T3, RAC-gamma serine/threonine-protein kinase (Homo sapiens, UniProt Q9Y243); experiment: Inhibition of PKBgamma in presence of 100 uM ATP; how it was run: as §1
[4] = Inhibition of PKG1 at 100 nM relative to control
How it was run: (§2)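 Kinase panel screen with inhibitor at 100 nM and ATP at about the Km of each kinase. Activity is given as percent inhibition relative to control incubations with the inhibitor omitted. Values are means of duplicate determinations, with the spread reported as the difference between duplicates.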

[5] = target: Protein kinase C eta type (Homo sapiens) (UniProt P24723); experiment: Inhibition of PKCeta at 100 nM relative to control; how it was run: as §2
[6] = target: RAC-alpha serine/threonine-protein kinase (Homo sapiens) (UniProt P31749); experiment: Inhibition of PKBalpha at 100 nM relative to control; how it was run: as §2
[7] = target: Ribosomal protein S6 kinase alpha-5 (Homo sapiens) (UniProt O75582); experiment: Inhibition of MSK1 at 100 nM relative to control; how it was run: as §2
[8] = target: Ribosomal protein S6 kinase alpha-2 (Homo sapiens) (UniProt Q15349); experiment: Inhibition of RSK3 at 100 nM relative to control
How it was run: (§3)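 Kinase panel screen with the inhibitor at 100 nM and ATP at a concentration of about Km for each kinase. Activity was expressed as percent inhibition relative to control incubations that lacked inhibitor. Values are means of duplicate determinations, and the difference between the duplicates is also reported.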

[9] = target: Rho-associated protein kinase 1 (Homo sapiens) (UniProt Q13464); experiment: Inhibition of ROCK1 at 100 nM relative to control; how it was run: as §2
[10] = target: Serine/threonine-protein kinase Sgk2 (Homo sapiens) (UniProt Q9HBY8); experiment: Inhibition of SGK2 at 100 nM relative to control; how it was run: as §3
[11] = target: T1, Rho-associated protein kinase 2; experiment: Inhibition of ROCK2 at 100 nM relative to control; how it was run: as §2
Target sequence in this assay (O75116 whole entry, looked up): as the sequence (O75116 whole entry) above

[12] = target: Proto-oncogene tyrosine-protein kinase Src (Homo sapiens) (UniProt P12931); experiment: Inhibition of SRC at 100 nM relative to control; how it was run: as §3
[13] = target: Protein kinase C epsilon type (Homo sapiens) (UniProt Q02156); experiment: Inhibition of PKCepsilon at 100 nM relative to control; how it was run: as §2
[14] = target: Serine/threonine-protein kinase Sgk1 (Homo sapiens) (UniProt O00141); experiment: Inhibition of SGK1 at 100 nM relative to control; how it was run: as §3
[15] = target: cGMP-dependent protein kinase 2 (Homo sapiens) (UniProt Q13237); experiment: Inhibition of PKG2 at 100 nM relative to control; how it was run: as §2
[16] = target: Ribosomal protein S6 kinase alpha-3 (Homo sapiens) (UniProt P51812); experiment: Inhibition of RSK2 at 100 nM relative to control; how it was run: as §2
[17] = target: Calcium/calmodulin-dependent protein kinase type 1D (Homo sapiens) (UniProt Q8IU85); experiment: Inhibition of CaMK 1delta at 100 nM relative to control; how it was run: as §2
[18] = target: Protein kinase C delta type (Homo sapiens) (UniProt Q05655); experiment: Inhibition of PKCdelta at 100 nM relative to control; how it was run: as §2
[19] = target: Glycogen synthase kinase-3 beta (Homo sapiens) (UniProt P49841); experiment: Inhibition of GSK3-beta at 100 nM relative to control; how it was run: as §2
[20] = target: Aurora kinase A (Homo sapiens) (UniProt O14965); experiment: Inhibition of Aurora A at 100 nM relative to control; how it was run: as §2
[21] = target: cAMP-dependent protein kinase catalytic subunit PRKX (Homo sapiens) (UniProt P51817); experiment: Inhibition of PRKX at 100 nM relative to control; how it was run: as §2
[22] = target: Glycogen synthase kinase-3 alpha (Homo sapiens) (UniProt P49840); experiment: Inhibition of GSK3alpha at 100 nM relative to control; how it was run: as §2
[23] = target: Calcium/calmodulin-dependent protein kinase type II subunit beta (Homo sapiens) (UniProt Q13554); experiment: Inhibition of CaMK2beta at 100 nM relative to control; how it was run: as §2
[24] = target: T2, cAMP-dependent protein kinase catalytic subunit alpha; experiment: Inhibition of PKA Calpha at 100 nM relative to control; how it was run: as §2
[25] = target: Ribosomal protein S6 kinase alpha-4 (Homo sapiens) (UniProt O75676); experiment: Inhibition of MSK2 at 100 nM relative to control; how it was run: as §2
[26] = target: Serine/threonine-protein kinase D3 (Homo sapiens) (UniProt O94806); experiment: Inhibition of PKD3 at 100 nM relative to control; how it was run: as §2
[27] = target: Protein kinase C beta type (Homo sapiens) (UniProt P05771); experiment: Inhibition of PKCbeta1 at 100 nM relative to control; how it was run: as §2
[28] = target: Protein kinase C alpha type (Homo sapiens) (UniProt P17252); experiment: Inhibition of PKCalpha at 100 nM relative to control; how it was run: as §2
[29] = target: Death-associated protein kinase 3 (Homo sapiens) (UniProt O43293); experiment: Inhibition of DAPK3 at 100 nM relative to control; how it was run: as §2
[30] = target: Cyclin-dependent kinase 2/cyclin A (Homo sapiens) (UniProt P24941+P20248+P78396); experiment: Inhibition of CDK2/cyclin A at 100 nM relative to control; assay type: protein-complex assay; how it was run: as §2
[31] = target: Serine/threonine-protein kinase PAK 4 (Homo sapiens) (UniProt O96013); experiment: Inhibition of PAK4 at 100 nM relative to control; how it was run: as §2
[32] = target: Serine/threonine-protein kinase pim-1 (Homo sapiens) (UniProt P11309); experiment: Inhibition of PIM1 at 100 nM relative to control; how it was run: as §2
[33] = target: 3-phosphoinositide-dependent protein kinase 1 (Homo sapiens) (UniProt O15530); experiment: Inhibition of PDK1 at 100 nM relative to control
[34] = target: RAC-beta serine/threonine-protein kinase (Homo sapiens) (UniProt P31751); experiment: Inhibition of PKBbeta at 100 nM relative to control; how it was run: as §2
[35] = target: Serine/threonine-protein kinase PAK 3 (Homo sapiens) (UniProt O75914); experiment: Inhibition of PAK3 at 100 nM relative to control; how it was run: as §2
[36] = target: Protein kinase C theta type (Homo sapiens) (UniProt Q04759); experiment: Inhibition of PKCtheta at 100 nM relative to control; how it was run: as §2
[37] = target: Protein kinase C zeta type (Homo sapiens) (UniProt Q05513); experiment: Inhibition of PKCzeta at 100 nM relative to control; how it was run: as §2
[38] = target: Serine/threonine-protein kinase Chk2 (Homo sapiens) (UniProt O96017); experiment: Inhibition of CHK2 at 100 nM relative to control; how it was run: as §2
[39] = target: Ribosomal protein S6 kinase beta-1 (Homo sapiens) (UniProt P23443); experiment: Inhibition of p70S6 at 100 nM relative to control; how it was run: as §3
[40] = target: Ribosomal protein S6 kinase alpha-1 (Homo sapiens) (UniProt Q15418); experiment: Inhibition of RSK1 at 100 nM relative to control; how it was run: as §2
[41] = target: Serine/threonine-protein kinase PAK 6 (Homo sapiens) (UniProt Q9NQU5); experiment: Inhibition of PAK6 at 100 nM relative to control; how it was run: as §2
[42] = target: Serine/threonine-protein kinase pim-2 (Homo sapiens) (UniProt Q9P1W9); experiment: Inhibition of PIM2 at 100 nM relative to control; how it was run: as §2
[43] = target: Protein kinase C gamma type (Homo sapiens) (UniProt P05129); experiment: Inhibition of PKCgamma at 100 nM relative to control; how it was run: as §2
[44] = target: T3, RAC-gamma serine/threonine-protein kinase; experiment: Inhibition of PKBgamma at 100 nM relative to control; how it was run: as §2
[45] = target: Serine/threonine-protein kinase Chk1 (Homo sapiens) (UniProt O14757); experiment: Inhibition of CHK1 at 100 nM relative to control; how it was run: as §2
[46] = target: Maternal embryonic leucine zipper kinase (Homo sapiens) (UniProt Q14680); experiment: Inhibition of MELK at 100 nM relative to control; how it was run: as §2
[47] = target: Calcium/calmodulin-dependent protein kinase type II subunit alpha (Homo sapiens) (UniProt Q9UQM7); experiment: Inhibition of CaMK2alpha at 100 nM relative to control; how it was run: as §2
[48] = target: Serine/threonine-protein kinase D2 (Homo sapiens) (UniProt Q9BZL6); experiment: Inhibition of PKD2 at 100 nM relative to control; how it was run: as §2
[49] = target: Protein kinase C iota type (Homo sapiens) (UniProt P41743); experiment: Inhibition of PKCiota at 100 nM relative to control; how it was run: as §2
[50] = target: Serine/threonine-protein kinase D1 (Homo sapiens) (UniProt Q15139); experiment: Inhibition of PKCmu at 100 nM relative to control; how it was run: as §2
[51] = target: Protein kinase C beta type (Homo sapiens) (UniProt P05771); experiment: Inhibition of PKCbeta2 at 100 nM relative to control; how it was run: as §2
[52] = target: AMP-activated protein kinase (AMPK) alpha-1/beta-1/gamma-1 (Homo sapiens) (UniProt P54619+Q9Y478+Q13131); experiment: Inhibition of AMPK alpha-1/beta-1/gamma-1 at 100 nM relative to control; assay type: protein-complex assay; how it was run: as §2

T3 sequence (Q9Y243 whole entry): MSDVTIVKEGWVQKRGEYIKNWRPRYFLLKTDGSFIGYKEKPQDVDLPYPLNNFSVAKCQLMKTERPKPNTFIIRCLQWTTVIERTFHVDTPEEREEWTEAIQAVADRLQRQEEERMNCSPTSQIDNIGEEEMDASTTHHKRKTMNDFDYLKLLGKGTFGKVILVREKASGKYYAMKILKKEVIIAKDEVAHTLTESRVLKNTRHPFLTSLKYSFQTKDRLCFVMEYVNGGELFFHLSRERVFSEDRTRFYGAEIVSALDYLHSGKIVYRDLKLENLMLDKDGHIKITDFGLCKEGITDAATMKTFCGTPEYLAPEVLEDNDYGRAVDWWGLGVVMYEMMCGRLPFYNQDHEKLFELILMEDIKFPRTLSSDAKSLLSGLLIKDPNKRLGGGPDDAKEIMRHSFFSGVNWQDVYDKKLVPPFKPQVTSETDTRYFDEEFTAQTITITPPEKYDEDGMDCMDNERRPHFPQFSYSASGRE
Protein kinase C beta type (Homo sapiens), sequence (P05771 2-671 limits assumed): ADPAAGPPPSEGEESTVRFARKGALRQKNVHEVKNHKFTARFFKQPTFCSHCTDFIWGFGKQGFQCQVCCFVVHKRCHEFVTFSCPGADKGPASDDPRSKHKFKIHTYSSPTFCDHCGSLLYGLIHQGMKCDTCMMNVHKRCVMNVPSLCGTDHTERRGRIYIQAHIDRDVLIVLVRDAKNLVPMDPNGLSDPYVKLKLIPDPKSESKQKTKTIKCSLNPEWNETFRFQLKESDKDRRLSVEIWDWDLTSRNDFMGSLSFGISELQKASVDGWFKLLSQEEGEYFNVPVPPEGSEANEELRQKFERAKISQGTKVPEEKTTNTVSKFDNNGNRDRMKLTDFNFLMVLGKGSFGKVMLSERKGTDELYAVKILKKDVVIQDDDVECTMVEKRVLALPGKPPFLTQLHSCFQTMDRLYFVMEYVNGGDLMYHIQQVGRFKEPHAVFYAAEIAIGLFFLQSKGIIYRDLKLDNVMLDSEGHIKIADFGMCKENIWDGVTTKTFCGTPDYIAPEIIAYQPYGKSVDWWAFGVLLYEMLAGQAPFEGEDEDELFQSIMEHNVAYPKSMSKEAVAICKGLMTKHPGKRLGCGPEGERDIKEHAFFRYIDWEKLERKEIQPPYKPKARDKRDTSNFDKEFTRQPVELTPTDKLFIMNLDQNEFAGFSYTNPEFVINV
Serine/threonine-protein kinase Sgk2 (Homo sapiens), sequence (Q9HBY8 whole entry): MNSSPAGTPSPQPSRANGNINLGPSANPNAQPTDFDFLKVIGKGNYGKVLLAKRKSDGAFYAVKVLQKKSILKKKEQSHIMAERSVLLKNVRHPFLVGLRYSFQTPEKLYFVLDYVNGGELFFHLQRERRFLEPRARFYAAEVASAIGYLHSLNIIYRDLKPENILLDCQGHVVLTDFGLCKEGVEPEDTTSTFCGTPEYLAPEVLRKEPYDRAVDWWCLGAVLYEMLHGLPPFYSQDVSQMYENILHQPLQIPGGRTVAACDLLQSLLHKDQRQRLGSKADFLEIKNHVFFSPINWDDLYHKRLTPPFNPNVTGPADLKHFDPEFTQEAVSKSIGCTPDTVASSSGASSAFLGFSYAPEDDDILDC
cGMP-dependent protein kinase 2 (Homo sapiens), sequence (Q13237 whole entry): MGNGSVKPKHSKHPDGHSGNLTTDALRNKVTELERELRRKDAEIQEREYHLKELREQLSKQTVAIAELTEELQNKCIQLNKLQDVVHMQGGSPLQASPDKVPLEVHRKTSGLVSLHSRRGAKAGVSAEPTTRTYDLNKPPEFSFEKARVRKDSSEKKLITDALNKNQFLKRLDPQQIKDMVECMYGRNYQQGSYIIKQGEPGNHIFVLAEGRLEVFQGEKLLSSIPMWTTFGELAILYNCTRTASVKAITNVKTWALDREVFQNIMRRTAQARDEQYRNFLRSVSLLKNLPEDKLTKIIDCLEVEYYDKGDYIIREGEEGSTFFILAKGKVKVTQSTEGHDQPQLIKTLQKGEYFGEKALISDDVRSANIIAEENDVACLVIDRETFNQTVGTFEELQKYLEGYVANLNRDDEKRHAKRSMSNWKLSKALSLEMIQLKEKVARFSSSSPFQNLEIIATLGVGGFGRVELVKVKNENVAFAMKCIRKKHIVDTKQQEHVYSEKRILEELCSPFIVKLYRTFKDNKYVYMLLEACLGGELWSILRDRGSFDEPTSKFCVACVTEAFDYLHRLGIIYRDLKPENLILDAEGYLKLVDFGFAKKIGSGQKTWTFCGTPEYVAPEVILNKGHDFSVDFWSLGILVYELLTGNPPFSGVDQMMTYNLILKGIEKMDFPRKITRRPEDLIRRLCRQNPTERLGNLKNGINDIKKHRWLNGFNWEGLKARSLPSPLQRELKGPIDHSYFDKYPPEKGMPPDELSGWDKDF
Serine/threonine-protein kinase PAK 3 (Homo sapiens), sequence (O75914 whole entry, looked up): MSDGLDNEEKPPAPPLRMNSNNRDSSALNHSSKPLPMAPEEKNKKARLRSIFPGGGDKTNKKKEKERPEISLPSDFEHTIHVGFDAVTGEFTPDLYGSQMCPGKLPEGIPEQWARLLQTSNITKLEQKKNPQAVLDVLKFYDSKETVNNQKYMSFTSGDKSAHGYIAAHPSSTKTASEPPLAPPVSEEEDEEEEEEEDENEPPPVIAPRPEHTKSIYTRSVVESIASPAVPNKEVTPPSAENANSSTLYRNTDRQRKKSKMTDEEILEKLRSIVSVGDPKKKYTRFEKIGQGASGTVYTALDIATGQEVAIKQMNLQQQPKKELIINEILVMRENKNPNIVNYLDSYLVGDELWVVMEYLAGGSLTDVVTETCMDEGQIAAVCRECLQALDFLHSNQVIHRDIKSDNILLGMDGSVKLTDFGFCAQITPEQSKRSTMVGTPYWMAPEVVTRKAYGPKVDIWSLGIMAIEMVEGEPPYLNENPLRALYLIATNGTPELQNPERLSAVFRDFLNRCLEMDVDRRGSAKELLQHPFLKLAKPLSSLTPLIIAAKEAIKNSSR

SMILES: N=C(N)NCCC[C@@H](NC(=O)[C@@H](CCCNC(=N)N)NC(=O)CCCCCNC(=O)[C@@H](CCCCN)NC(=O)CCCCCNC(=O)Nc1ccc(C(N)=O)cc1)C(N)=O
Kd [1]: 6.1 µM
IC50 [2]: 240 µM
IC50 [3]: 900 µM

SMILES: NCCCC[C@@H](NC(=O)CCCCCNC(=O)c1ccc(-c2ccnc(N)n2)s1)C(=O)NCCCCCC(=O)N[C@H](CCCN=C(N)N)C(=O)N[C@H](CCCN=C(N)N)C(=O)N[C@H](CCCN=C(N)N)C(=O)N[C@H](CCCN=C(N)N)C(=O)N[C@H](CCCN=C(N)N)C(=O)N[C@H](CCCN=C(N)N)C(N)=O ({X1-Ahx}-[dK][Ahx][dR][dR][dR][dR][dR][dR]-NH2)
IC50 [3]: 0.012 µM

SMILES: N=C(N)NCCC[C@@H](NC(=O)[C@@H](CCCNC(=N)N)NC(=O)[C@@H](CCCNC(=N)N)NC(=O)[C@@H](CCCNC(=N)N)NC(=O)[C@@H](CCCNC(=N)N)NC(=O)[C@@H](CCCNC(=N)N)NC(=O)CCCCCNC(=O)[C@@H](CCCCN)NC(=O)CCCCCNC(=O)c1ccc(-c2ccnc(N)n2)s1)C(N)=O ({X1-Ahx}-[dK][Ahx][dR][dR][dR][dR][dR][dR]-NH2)
inhibition [4]: 105%
inhibition [5]: 106%
inhibition [6]: 97%
inhibition [7]: 112%
inhibition [8]: 97%
inhibition [9]: 106%
inhibition [10]: 91%
inhibition [11]: 106%
inhibition [12]: 26%
inhibition [13]: 103%
inhibition [14]: 97%
inhibition [15]: 78%
inhibition [16]: 103%
inhibition [17]: 25%
inhibition [18]: 97%
inhibition [19]: 4%
inhibition [20]: 46%
inhibition [21]: 106%
inhibition [22]: 8%
inhibition [23]: 22%
inhibition [24]: 104%
inhibition [25]: 112%
inhibition [26]: 90%
inhibition [27]: 100%
inhibition [28]: 92%
inhibition [29]: 44%
inhibition [30]: 6%
inhibition [31]: 21%
inhibition [32]: 97%
inhibition [33]: 65%
inhibition [34]: 80%
inhibition [35]: 69%
inhibition [36]: 91%
inhibition [37]: 38%
inhibition [38]: 33%
inhibition [39]: 99%
inhibition [40]: 97%
inhibition [41]: 70%
inhibition [42]: 95%
inhibition [43]: 108%
inhibition [44]: 100%
inhibition [45]: 82%
inhibition [46]: 83%
inhibition [47]: 10%
inhibition [48]: 79%
inhibition [49]: 24%
inhibition [50]: 93%
inhibition [51]: 104%
inhibition [52]: 41%

The remaining lines, values ahead:

Kd [1]: 8 µM
IC50 [2]: 183 µM
IC50 [3]: 360 µM
SMILES: NCCCC[C@@H](NC(=O)CCCCCNC(=O)c1ccccc1)C(=O)NCCCCCC(=O)N[C@H](CCCN=C(N)N)C(=O)N[C@H](CCCN=C(N)N)C(N)=O

Kd [1]: 0.177 µM
IC50 [2]: 23 µM
IC50 [3]: 28 µM
SMILES: NCCCC[C@@H](NC(=O)CCCCCNC(=O)c1ccc(C(N)=O)cc1)C(=O)NCCCCCC(=O)N[C@H](CCCN=C(N)N)C(=O)N[C@H](CCCN=C(N)N)C(N)=O

Kd [1]: < 0.003 µM
SMILES: NCCCC[C@@H](NC(=O)CCCCCNC(=O)[C@H]1O[C@@H](n2cnc3c(N)ncnc32)[C@H](O)[C@@H]1O)C(=O)NCCCCCC(=O)N[C@H](CCCN=C(N)N)C(=O)N[C@H](CCCN=C(N)N)C(N)=O
